Calls of active or inactive are those of the source. The calls are words filed in the database; no cut-off is given here.
Columns and labels:
[1] = Cytotoxicity against human PBL assessed as reduction in cell viability in presence of mitogenic stimulus phytohaemagglutinin incubated for 72 hrs by MTT assay; format: cell-based
Outline: (§1)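 PBLs from healthy donor buffy coats isolated by density-gradient centrifugation, washed, held overnight at 1.0 × 10^6 cells/mL in RPMI-1640 with 10% FBS. Nonadherent cells reseeded at 5 × 10^5 cells/mL, either with 2.5 μg/mL PHA (proliferating) or without (resting). Graded compound concentrations for 72 h, viability by MTT. GI50 = concentration inhibiting growth 50%; mean ± SEM of three separate experiments.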

[2] = Cytotoxicity against human PBL assessed as reduction in cell viability incubated for 72 hrs by MTT assay; format: cell-based; conditions: peripheral blood lymphocytes (PBL); outline: as §1
HeLa [3] = experiment: Induction of cell cycle arrest in human Hela cells assessed as accumulation at G2/M phase at 0.25 uM incubated for 24 hrs by PI staining based flow cytometric analysis; format: functional
Outline: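 HeLa cells (5 × 10^5) exposed to compound at several concentrations for 24 h, then collected, fixed in ice-cold 70% ethanol, treated with lysis buffer containing RNase A and 0.1% Triton X-100, stained with propidium iodide. DNA content measured by flow cytometry; percentage of cells in each cycle phase derived from DNA histograms. Mean ± SEM of three experiments.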

HeLa [4] = experiment: Induction of apoptosis in human HeLa cells assessed as cleaved PARP protein expression at 0.1 uM incubated for 48 hrs by Western blot analysis relative to control; format: functional
Outline: (§2)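 HeLa cells treated at 0.1 or 0.5 μM for 24 or 48 h, washed in ice-cold PBS, lysed on ice 30 min, cleared at 15 000g, 4 °C. 10 μg protein per lane on SDS-PAGE, transferred to PVDF, blocked overnight in 5% BSA at 4 °C. Primary antibodies 2 h at room temperature, peroxidase secondaries 1 h, ECL detection. Membranes reprobed for GAPDH; densitometry reported as protein/GAPDH ratio.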

HeLa [5] = experiment: Induction of apoptosis in human HeLa cells assessed as cleaved PARP protein expression at 0.5 uM incubated for 24 hrs by Western blot analysis relative to control; format: functional; outline: as §2
HeLa [6] = experiment: Induction of apoptosis in human HeLa cells assessed as cleaved PARP protein expression at 0.1 uM incubated for 24 hrs by Western blot analysis relative to control; format: functional; outline: as §2
HeLa [7] = experiment: Induction of reactive oxygen species generation in human HeLa cells at 0.5 uM treated for 48 hrs by H2DCFDA staining based flow cytometry; format: functional, cell-based
Outline: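 After treatment, HeLa cells pelleted and resuspended in PBS containing 0.1 μM H2DCFDA, incubated 30 min at 37 °C, then washed back into PBS. DCF fluorescence measured by flow cytometry (excitation 488 nm, emission 530 nm). Mean ± SEM of three independent experiments.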

HeLa [8] = experiment: Induction of apoptosis in human Hela cells assessed as increase in necrotic cells at 0.5 uM incubated for 24 to 48 hrs by Annexin V-FITC/propidium iodide staining based flow cytometry; format: functional, cell-based; conditions: time hrs 24-48
Outline: (§3)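 HeLa cells exposed 24 or 48 h, harvested, double-stained with annexin-V-FITC and PI, then read by flow cytometry. Gates: live (annexin-V–/PI–), early apoptotic (annexin-V+/PI–), late apoptotic (annexin-V+/PI+), necrotic (annexin-V–/PI+). Mean ± SEM of three independent experiments.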

HeLa [9] = experiment: Induction of apoptosis in human Hela cells assessed as increase in apoptotic cells at 0.5 uM incubated for 24 to 48 hrs by Annexin V-FITC/propidium iodide staining based flow cytometry; format: functional, cell-based; conditions: time hrs 24-48; outline: as §3
HeLa [10] = experiment: Induction of cell cycle arrest in human Hela cells assessed as cdc25c expression at 0.1 uM incubated for 48 hrs by Western blot analysis relative to control; format: functional; outline: as §2
HeLa [11] = experiment: Induction of cell cycle arrest in human Hela cells assessed as cdc25c expression at 0.5 uM incubated for 24 hrs by Western blot analysis relative to control; format: functional; outline: as §2
HeLa [12] = experiment: Induction of cell cycle arrest in human Hela cells assessed as cdc25c expression at 0.1 uM incubated for 24 hrs by Western blot analysis relative to control; format: functional; outline: as §2
HeLa [13] = experiment: Induction of cell cycle arrest in human Hela cells assessed as accumulation at G2/M phase at 0.125 uM incubated for 24 hrs by PI staining based flow cytometric analysis; format: functional
Outline: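 5 × 10^5 HeLa cells treated 24 h over a range of concentrations, fixed in ice-cold 70% ethanol, treated with lysis buffer containing RNase A and 0.1% Triton X-100, PI-stained. DNA content read by flow cytometry; phase distribution is mean ± SEM of three experiments.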

HeLa [14] = experiment: Induction of cell cycle arrest in human Hela cells assessed as accumulation at G2/M phase incubated for 24 hrs by PI staining based flow cytometric analysis; format: functional
HeLa [15] = experiment: Induction of apoptosis in human HeLa cells assessed as cleaved PARP protein expression at 0.5 uM incubated for 48 hrs by Western blot analysis relative to control; format: functional; outline: as §2
HeLa [16] = experiment: Induction of cell cycle arrest in human Hela cells assessed as phosphorylated cdc2 expression at 0.1 uM incubated for 24 hrs by Western blot analysis relative to control; format: functional; outline: as §2
HeLa [17] = experiment: Induction of cell cycle arrest in human Hela cells assessed as phosphorylated cdc2 expression at 0.5 uM incubated for 24 hrs by Western blot analysis relative to control; format: functional; outline: as §2
HeLa [18] = experiment: Induction of cell cycle arrest in human Hela cells assessed as phosphorylated cdc2 expression at 0.1 uM incubated for 48 hrs by Western blot analysis relative to control; format: functional; outline: as §2
HeLa [19] = experiment: Induction of cell cycle arrest in human Hela cells assessed as phosphorylated cdc2 expression at 0.5 uM incubated for 48 hrs by Western blot analysis relative to control; format: functional; outline: as §2
HeLa [20] = experiment: Induction of cell cycle arrest in human Hela cells assessed as cyclin B expression at 0.1 uM incubated for 24 hrs by Western blot analysis relative to control; format: functional; outline: as §2
HeLa [21] = experiment: Induction of cell cycle arrest in human Hela cells assessed as cyclin B expression at 0.5 uM incubated for 24 hrs by Western blot analysis relative to control; format: functional; outline: as §2
HeLa [22] = experiment: Induction of cell cycle arrest in human Hela cells assessed as cyclin B expression at 0.1 uM incubated for 48 hrs by Western blot analysis relative to control; format: functional; outline: as §2
HeLa [23] = experiment: Induction of cell cycle arrest in human Hela cells assessed as cyclin B expression at 0.5 uM incubated for 48 hrs by Western blot analysis relative to control; format: functional; outline: as §2
HeLa [24] = experiment: Induction of apoptosis in human HeLa cells assessed as MCL1 protein expression at 0.1 uM incubated for 24 hrs by Western blot analysis relative to control; format: functional; outline: as §2
HeLa [25] = experiment: Induction of apoptosis in human HeLa cells assessed as MCL1 protein expression at 0.5 uM incubated for 24 hrs by Western blot analysis relative to control; format: functional; outline: as §2
HeLa [26] = experiment: Induction of apoptosis in human HeLa cells assessed as MCL1 protein expression at 0.1 uM incubated for 48 hrs by Western blot analysis relative to control; format: functional; outline: as §2
HeLa [27] = experiment: Induction of apoptosis in human HeLa cells assessed as MCL1 protein expression at 0.5 uM incubated for 48 hrs by Western blot analysis relative to control; format: functional; outline: as §2
HeLa [28] = experiment: Induction of apoptosis in human HeLa cells assessed as XIAP protein expression at 0.1 uM incubated for 24 hrs by Western blot analysis relative to control; format: functional; outline: as §2
HeLa [29] = experiment: Induction of apoptosis in human HeLa cells assessed as XIAP protein expression at 0.5 uM incubated for 24 hrs by Western blot analysis relative to control; format: functional; outline: as §2
HeLa [30] = experiment: Induction of apoptosis in human HeLa cells assessed as XIAP protein expression at 0.1 uM incubated for 48 hrs by Western blot analysis relative to control; format: functional; outline: as §2
HeLa [31] = experiment: Induction of cell cycle arrest in human Hela cells assessed as reduction of cells at S phase 1 uM incubated for 24 hrs by PI staining based flow cytometric analysis; format: functional
HeLa [32] = experiment: Induction of cell cycle arrest in human Hela cells assessed as accumulation at M phase at 1 uM incubated for 24 hrs by PI staining based flow cytometric analysis; format: functional

For CCOC(=O)c1c(Cl)c2c(n1Cc1cc(OC)cc(OC)c1)-c1oncc1CCC2, the GI50 at 72 h [1] was over 100 µM, the GI50 at 72 h [2] was over 100 µM and the Activity (HeLa [3]) was “Active”.
In the case of CCOC(=O)c1cc2c(n1Cc1cc(OC)cc(OC)c1)-c1oncc1CCC2, the “fold change (FC)” value (HeLa [4]) was 13.8, the “fold change (FC)” value (HeLa [5]) was 42.13 and the “fold change (FC)” value (HeLa [6]) was 17.65. The Activity (HeLa [7]) was “Active”, the Activity (HeLa [8]) was “Active” and the Activity (HeLa [9]) was “Active”. For the same compound, the “fold change (FC)” value (HeLa [10]) was 0.23, the “fold change (FC)” value (HeLa [11]) was 0.05 and the “fold change (FC)” value (HeLa [12]) was 0.23. For the same compound, the Activity (HeLa [13]) was “Active”, the Activity (HeLa [14]) was “Dose-dependent effect” and the GI50 at 72 h [1] was over 100 µM. The GI50 at 72 h [2] was over 100 µM, the “fold change (FC)” value (HeLa [15]) was 42.83 and the “fold change (FC)” value (HeLa [16]) was 0.51. The “fold change (FC)” value (HeLa [17]) was 0.31, the “fold change (FC)” value (HeLa [18]) was 0.17 and the “fold change (FC)” value (HeLa [19]) was 0.31. For the same compound, the “fold change (FC)” value (HeLa [20]) was 18.74, the “fold change (FC)” value (HeLa [21]) was 64.07 and the “fold change (FC)” value (HeLa [22]) was 2.39. For the same compound, the “fold change (FC)” value (HeLa [23]) was 2.05, the “fold change (FC)” value (HeLa [24]) was 0.37 and the “fold change (FC)” value (HeLa [25]) was 0.11. For the same compound, the “fold change (FC)” value (HeLa [26]) was 0.37, the “fold change (FC)” value (HeLa [27]) was 0.38 and the “fold change (FC)” value (HeLa [28]) was 0.91. For the same compound, the “fold change (FC)” value (HeLa [29]) was 0.54 and the “fold change (FC)” value (HeLa [30]) was 0.12.
In the case of CCOC(=O)c1cc2c(n1Cc1cccc(OC)c1)-c1oncc1CCC2, the Activity (HeLa [31]) was “Active”, the Activity (HeLa [32]) was “Active” and the GI50 at 72 h [1] was over 100 µM. For the same compound, the GI50 at 72 h [2] was over 100 µM.

Reference: ChEMBL document CHEMBL4665839, “Pyrrolo[2',3':3,4]cyclohepta[1,2-d][1,2]oxazoles, a New Class of Antimitotic Agents Active against Multiple Malignant Cell Types” (J Med Chem, 2020)
